ChEMBL document CHEMBL1137333, “Synthesis, radiosynthesis, and biological evaluation of carbon-11 labeled 2beta-carbomethoxy-3beta-(3'-((Z)-2-haloethenyl)phenyl)nortropanes: candidate radioligands for in vivo imaging of the serotonin transporter with positron emission tomography” (J Med Chem, 2006)

What was measured:
[1] = test system: Cynomolgus monkey; test: Ratio of uptake in thalamus to cerebellum of anesthetized cynomolgus monkey after 65 mins; type: ADME, organism-based; conditions: in vivo
Summary of the method: (§1)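 Baseline microPET (Concorde P4) in anesthetized cynomolgus monkey after injection of the [11C]-labelled tracer. Regional time-activity curves were taken, and each region's uptake was divided by cerebellum uptake (low-SERT reference) at 65, 85 and 105 min postinjection.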

[2] = test system: Cynomolgus monkey; test: Uptake in anesthetized cynomolgus monkey midbrain after 95.0 mins; type: ADME, organism-based; conditions: in vivo
Summary of the method: (§2)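 Baseline microPET scan (P4 scanner) of anesthetized cynomolgus monkeys after injection of the carbon-11 labelled nortropane tracer. Two baseline studies were run per tracer. Radioactivity was followed over time in regional brain time-activity curves.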

[3] = test system: Cynomolgus monkey; test: Uptake in anesthetized cynomolgus monkey caudate after 9.5 mins; type: ADME, organism-based, Caudate nucleus; conditions: in vivo
Summary of the method: (§3)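 Baseline microPET (Concorde P4) regional brain time-activity curves in anesthetized cynomolgus monkey following injection of the [11C]-labelled tracer, with radioactivity followed over the scan.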

[4] = test system: Cynomolgus monkey; test: Uptake in anesthetized cynomolgus monkey midbrain after 15.5 mins; type: ADME, organism-based; conditions: in vivo; summary of the method: as §2
[5] = test system: Cynomolgus monkey; test: Uptake in anesthetized cynomolgus monkey medulla after 105.0 mins; type: ADME, organism-based, Medulla of organ; conditions: in vivo, 1.75 h; summary of the method: as §2
[6] = test system: Cynomolgus monkey; test: Uptake in anesthetized cynomolgus monkey thalamus after 135.0 mins; type: ADME, organism-based; conditions: in vivo, 2.25 h
Summary of the method: (§4)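 Baseline microPET (Concorde P4) scan in anesthetized cynomolgus monkeys after injection of the carbon-11 labeled tracer, with no chase drug. Regional brain time-activity curves were followed over the scan. Tracer radiochemical purity and specific activity were determined by analytical HPLC at the time of injection.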

[7] = test system: Cynomolgus monkey; test: Uptake in anesthetized cynomolgus monkey cerebellum after 0.5 mins; type: ADME, organism-based; conditions: in vivo; summary of the method: as §3
[8] = test system: Cynomolgus monkey; test: Uptake in anesthetized cynomolgus monkey putamen after 45.0 mins; type: ADME, organism-based; conditions: in vivo, 0.75 h; summary of the method: as §4
[9] = test system: Cynomolgus monkey; test: Uptake in anesthetized cynomolgus monkey frontal after 27.5 mins; type: ADME, organism-based, Frontal cortex; conditions: in vivo; summary of the method: as §2
[10] = test system: Cynomolgus monkey; test: Uptake in anesthetized cynomolgus monkey putamen after 125.0 mins; type: ADME, organism-based; conditions: in vivo; summary of the method: as §4
[11] = test system: Cynomolgus monkey; test: Uptake in anesthetized cynomolgus monkey frontal after 15.5 mins; type: ADME, organism-based, Frontal cortex; conditions: in vivo; summary of the method: as §2
[12] = test system: Cynomolgus monkey; test: Uptake in anesthetized cynomolgus monkey caudate after 125.0 mins; type: ADME, organism-based, Caudate nucleus; conditions: in vivo; summary of the method: as §3
[13] = test system: Cynomolgus monkey; test: Uptake in anesthetized cynomolgus monkey putamen after 6.5 mins; type: ADME, organism-based; conditions: in vivo; summary of the method: as §4
[14] = test system: Cynomolgus monkey; test: Ratio of uptake in putamen to cerebellum of anesthetized cynomolgus monkey after 65 mins; type: ADME, organism-based; conditions: in vivo; summary of the method: as §1
[15] = test system: Cynomolgus monkey; test: Uptake in anesthetized cynomolgus monkey medulla after 35.0 mins; type: ADME, organism-based, Medulla of organ; conditions: in vivo; summary of the method: as §2
[16] = test system: Cynomolgus monkey; test: Uptake in anesthetized cynomolgus monkey thalamus after 3.5 mins; type: ADME, organism-based; conditions: in vivo; summary of the method: as §4
[17] = test system: Cynomolgus monkey; test: Uptake in anesthetized cynomolgus monkey cerebellum after 125.0 mins; type: ADME, organism-based, Macaca mulatta; conditions: rhesus monkey, in vivo; summary of the method: as §3
[18] = test system: Cynomolgus monkey; test: Uptake in anesthetized cynomolgus monkey putamen after 15.5 mins; type: ADME, organism-based; conditions: in vivo; summary of the method: as §4
[19] = test system: Cynomolgus monkey; test: Ratio of uptake in midbrain to cerebellum of anesthetized cynomolgus monkey after 105 mins; type: ADME, organism-based; conditions: in vivo, 1.75 h; summary of the method: as §1
[20] = test system: Cynomolgus monkey; test: Uptake in anesthetized cynomolgus monkey medulla after 4.5 mins; type: ADME, organism-based, Medulla of organ; conditions: in vivo, 0.075 h; summary of the method: as §2
[21] = test system: Cynomolgus monkey; test: Uptake in anesthetized cynomolgus monkey medulla after 22.5 mins; type: ADME, organism-based, Medulla of organ; conditions: in vivo, 0.375 h; summary of the method: as §2
[22] = test system: Cynomolgus monkey; test: Ratio of uptake in occipital to cerebellum of anesthetized cynomolgus monkey after 65 mins; type: ADME, organism-based; conditions: in vivo; summary of the method: as §1
[23] = test system: Cynomolgus monkey; test: Uptake in anesthetized cynomolgus monkey pons after 135.0 mins; type: ADME, organism-based; conditions: in vivo, 2.25 h; summary of the method: as §4
[24] = test system: Cynomolgus monkey; test: Uptake in anesthetized cynomolgus monkey frontal after 135.0 mins; type: ADME, organism-based, Frontal cortex; conditions: in vivo, 2.25 h; summary of the method: as §2
[25] = test system: Cynomolgus monkey; test: Ratio of uptake in pons to cerebellum of anesthetized cynomolgus monkey after 85 mins; type: ADME, organism-based; conditions: in vivo; summary of the method: as §1
[26] = test system: Cynomolgus monkey; test: Uptake in anesthetized cynomolgus monkey caudate after 35.0 mins; type: ADME, organism-based, Caudate nucleus; conditions: in vivo; summary of the method: as §3
[27] = test system: Cynomolgus monkey; test: Ratio of uptake in thalamus to cerebellum of anesthetized cynomolgus monkey after 105 mins; type: ADME, organism-based; conditions: in vivo, 1.75 h; summary of the method: as §1
[28] = test system: Cynomolgus monkey; test: Uptake in anesthetized cynomolgus monkey caudate after 2.5 mins; type: ADME, organism-based, Caudate nucleus; conditions: in vivo; summary of the method: as §3
[29] = test system: Cynomolgus monkey; test: Ratio of uptake in frontal to cerebellum of anesthetized cynomolgus monkey after 65 mins; type: ADME, organism-based; conditions: in vivo; summary of the method: as §1
[30] = test system: Cynomolgus monkey; test: Ratio of uptake in midbrain to cerebellum of anesthetized cynomolgus monkey after 85 mins; type: ADME, organism-based; conditions: in vivo; summary of the method: as §1
[31] = test system: Cynomolgus monkey; test: Uptake in anesthetized cynomolgus monkey caudate after 27.5 mins; type: ADME, organism-based, Caudate nucleus; conditions: in vivo; summary of the method: as §3
[32] = test system: Cynomolgus monkey; test: Uptake in anesthetized cynomolgus monkey midbrain after 6.5 mins; type: ADME, organism-based; conditions: in vivo; summary of the method: as §2
[33] = test system: Cynomolgus monkey; test: Uptake in anesthetized cynomolgus monkey putamen after 35.0 mins; type: ADME, organism-based; conditions: in vivo; summary of the method: as §4
[34] = test system: Cynomolgus monkey; test: Uptake in anesthetized cynomolgus monkey thalamus after 125.0 mins; type: ADME, organism-based; conditions: in vivo; summary of the method: as §4
[35] = test system: Cynomolgus monkey; test: Uptake in anesthetized cynomolgus monkey midbrain after 45.0 mins; type: ADME, organism-based; conditions: in vivo, 0.75 h; summary of the method: as §2
[36] = test system: Cynomolgus monkey; test: Uptake in anesthetized cynomolgus monkey medulla after 6.5 mins; type: ADME, organism-based, Medulla of organ; conditions: in vivo; summary of the method: as §2
[37] = test system: Cynomolgus monkey; test: Uptake in anesthetized cynomolgus monkey midbrain after 35.0 mins; type: ADME, organism-based; conditions: in vivo; summary of the method: as §2
[38] = test system: Cynomolgus monkey; test: Uptake in anesthetized cynomolgus monkey putamen after 135.0 mins; type: ADME, organism-based; conditions: in vivo, 2.25 h; summary of the method: as §4
[39] = test system: Cynomolgus monkey; test: Uptake in anesthetized cynomolgus monkey putamen after 85.0 mins; type: ADME, organism-based; conditions: in vivo; summary of the method: as §4
[40] = test system: Cynomolgus monkey; test: Uptake in anesthetized cynomolgus monkey occipital after 0.5 mins; type: ADME, organism-based, Occipital cortex; conditions: in vivo; summary of the method: as §2
[41] = test system: Cynomolgus monkey; test: Uptake in anesthetized cynomolgus monkey frontal after 22.5 mins; type: ADME, organism-based, Frontal cortex; conditions: in vivo, 0.375 h; summary of the method: as §2
[42] = test system: Cynomolgus monkey; test: Uptake in anesthetized cynomolgus monkey cerebellum after 95.0 mins; type: ADME, organism-based; conditions: in vivo; summary of the method: as §3
[43] = test system: Cynomolgus monkey; test: Uptake in anesthetized cynomolgus monkey caudate after 0.5 mins; type: ADME, organism-based, Caudate nucleus; conditions: in vivo; summary of the method: as §3
[44] = test system: Cynomolgus monkey; test: Uptake in anesthetized cynomolgus monkey putamen after 1.5 mins; type: ADME, organism-based; conditions: in vivo, 0.025 h; summary of the method: as §4
[45] = test system: Cynomolgus monkey; test: Uptake in anesthetized cynomolgus monkey thalamus after 55.0 mins; type: ADME, organism-based; conditions: in vivo; summary of the method: as §4
[46] = test system: Cynomolgus monkey; test: Uptake in anesthetized cynomolgus monkey pons after 1.5 mins; type: ADME, organism-based, Macaca mulatta; conditions: rhesus monkey, in vivo, 0.025 h; summary of the method: as §2
[47] = test system: Cynomolgus monkey; test: Uptake in anesthetized cynomolgus monkey pons after 85.0 mins; type: ADME, organism-based; conditions: in vivo; summary of the method: as §4
[48] = test system: Cynomolgus monkey; test: Ratio of uptake in medulla to cerebellum of anesthetized cynomolgus monkey after 85 mins; type: ADME, organism-based; conditions: in vivo; summary of the method: as §1
[49] = test system: Cynomolgus monkey; test: Uptake in anesthetized cynomolgus monkey putamen after 2.5 mins; type: ADME, organism-based; conditions: in vivo; summary of the method: as §4
[50] = test system: Cynomolgus monkey; test: Uptake in anesthetized cynomolgus monkey occipital after 4.5 mins; type: ADME, organism-based, Occipital cortex; conditions: in vivo, 0.075 h; summary of the method: as §2
[51] = test system: Cynomolgus monkey; test: Uptake in anesthetized cynomolgus monkey frontal after 65.0 mins; type: ADME, organism-based, Frontal cortex; conditions: in vivo; summary of the method: as §2
[52] = test system: Cynomolgus monkey; test: Uptake in anesthetized cynomolgus monkey medulla after 3.5 mins; type: ADME, organism-based, Medulla of organ; conditions: in vivo; summary of the method: as §2
[53] = test system: Cynomolgus monkey; test: Uptake in anesthetized cynomolgus monkey putamen after 27.5 mins; type: ADME, organism-based; conditions: in vivo; summary of the method: as §4
[54] = test system: Cynomolgus monkey; test: Uptake in anesthetized cynomolgus monkey medulla after 1.5 mins; type: ADME, organism-based, Medulla of organ; conditions: in vivo, 0.025 h; summary of the method: as §2
[55] = test system: Cynomolgus monkey; test: Uptake in anesthetized cynomolgus monkey pons after 125.0 mins; type: ADME, organism-based; conditions: in vivo; summary of the method: as §4

[11CH3]OC(=O)[C@@H]1C2CCC(C[C@@H]1c1cccc(/C=C/Br)c1)N2 (stereo not given in full)
Ratio [1]: 1.3 | Drug uptake [2]: 7.89 | Drug uptake [3]: 4.35 | Drug uptake [4]: 6.32 | Drug uptake [5]: 6.81 | Drug uptake [6]: 5.83 | Drug uptake [7]: 0.01 | Drug uptake [8]: 7.28 | Drug uptake [9]: 3.61 | Drug uptake [10]: 6.69 | Drug uptake [11]: 3.21 | Drug uptake [12]: 5.66 | Drug uptake [13]: 4.44 | Ratio [14]: 1.5 | Drug uptake [15]: 7.19 | Drug uptake [16]: 1.54 | Drug uptake [17]: 3.74 | Drug uptake [18]: 6.07 | Ratio [19]: 1.9 | Drug uptake [20]: 3.57 | Drug uptake [21]: 6.96 | Ratio [22]: 0.8 | Drug uptake [23]: 7.4 | Drug uptake [24]: 3.43 | Ratio [25]: 1.6 | Drug uptake [26]: 6.21 | Ratio [27]: 1.6 | Drug uptake [28]: 0.73 | Ratio [29]: 1 | Ratio [30]: 1.8 | Drug uptake [31]: 5.98 | Drug uptake [32]: 4.84 | Drug uptake [33]: 7 | Drug uptake [34]: 6.09 | Drug uptake [35]: 7.58 | Drug uptake [36]: 5.27 | Drug uptake [37]: 7.4 | Drug uptake [38]: 6.51 | Drug uptake [39]: 7.16 | Drug uptake [40]: 0.01 | Drug uptake [41]: 3.47 | Drug uptake [42]: 4.09 | Drug uptake [43]: 0.01 | Drug uptake [44]: 0.3 | Drug uptake [45]: 6.4 | Drug uptake [46]: 0.34 | Drug uptake [47]: 7.24 | Ratio [48]: 1.6 | Drug uptake [49]: 1.01 | Drug uptake [50]: 2.14 | Drug uptake [51]: 3.8 | Drug uptake [52]: 2.5 | Drug uptake [53]: 6.85 | Drug uptake [54]: 0.4 | Drug uptake [55]: 6.47
